Reference: ChEMBL document CHEMBL1131470, “Inhibition of human O6-alkylguanine-DNA alkyltransferase and potentiation of the cytotoxicity of chloroethylnitrosourea by 4(6)-(benzyloxy)-2,6(4)-diamino-5-(nitro or nitroso)pyrimidine derivatives and analogues” (J Med Chem, 1998)

Legend:
HeLa [1] = experiment: The compound was tested for its ability to enhance the cytotoxicity of ACNU toward HeLa S3 cells at 10 uM dose; type: functional, Homo sapiens
In short: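 HeLa S3 cervical tumour cells (AGAT activity 418 fmol/mg protein) pretreated 2 h with test compound […], then exposed to increasing ACNU concentrations. Dose-modifying factor = IC50 for ACNU alone divided by IC50 for compound pretreatment followed by ACNU.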

[2] = target: T1, Methylated-DNA--protein-cysteine methyltransferase (Homo sapiens, UniProt P16455); experiment: In vitro inhibitory activity against human O6-alkylguanine-DNA alkyltransferase (AGAT)
T1 sequence (P16455 whole entry): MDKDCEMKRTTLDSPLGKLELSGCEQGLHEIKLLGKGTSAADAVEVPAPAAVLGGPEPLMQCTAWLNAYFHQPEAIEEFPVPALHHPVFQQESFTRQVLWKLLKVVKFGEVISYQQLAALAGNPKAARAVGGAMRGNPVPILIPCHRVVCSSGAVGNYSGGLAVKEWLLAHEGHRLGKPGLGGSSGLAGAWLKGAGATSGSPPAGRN

[3] = The compound was tested for its ability to enhance the cytotoxicity of ACNU toward HeLa S3 cells at 10 uM dose; 'b' means toxicity appeared at this dose; type: cell-based; settings: human
In short: (§1)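 HeLa S3 cervical tumour cells (AGAT activity 418 fmol/mg protein) pretreated with test compound for 2 h at 0.01, 0.1, 1 or 10 μM, then exposed to increasing ACNU concentrations. Cytotoxicity measured by a previously reported method. Dose-modifying factor = IC50 for ACNU alone divided by IC50 for compound pretreatment followed by ACNU.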

HeLa [4] = experiment: The compound was tested for its ability to enhance the cytotoxicity of ACNU toward HeLa S3 cells at 0.1 uM dose; type: functional, Homo sapiens; in short: as §1
HeLa [5] = experiment: The compound was tested for its ability to enhance the cytotoxicity of ACNU toward HeLa S3 cells at 1 uM dose; type: functional, Homo sapiens; in short: as §1
HeLa [6] = experiment: The compound was tested for its ability to enhance the cytotoxicity of ACNU toward HeLa S3 cells at 0.01 uM dose; type: functional, Homo sapiens; in short: as §1

| SMILES | Dose-modifying factor (HeLa [1]) | IC50 [2] | Dose-modifying factor [3] | Dose-modifying factor (HeLa [4]) | Dose-modifying factor (HeLa [5]) | Dose-modifying factor (HeLa [6]) |
| --- | --- | --- | --- | --- | --- | --- |
| Nc1cc(OCc2ccccc2)nc(N)n1 | 1 | 170 µM |  |  |  |  |
| Nc1nc(N)c([N+](=O)[O-])c(OCc2ccccc2)n1 |  |  | Toxicity appeared at this dose | 1.2 | 4 |  |
| Nc1nc(N)c([N+](=O)[O-])c(OCc2ccncc2)n1 |  |  | Toxicity appeared at this dose | 1.2 | 3.9 |  |
| Nc1nc(N)c(N=O)c(OCc2ccc(F)cc2)n1 |  |  | Toxicity appeared at this dose | 5.8 | 9.2 | 1.4 |
| Nc1nc(N)c([N+](=O)[O-])c(OCc2ccccc2F)n1 |  |  | Toxicity appeared at this dose | 1 | 1.1 |  |
| Nc1nc(N)c([N+](=O)[O-])c(OCc2ccc(F)cc2)n1 |  |  | Toxicity appeared at this dose | 1.5 | 5.1 |  |
| Nc1nc(N)c([N+](=O)[O-])c(OCc2ccccn2)n1 |  |  | Toxicity appeared at this dose | 1 | 1 |  |
| Nc1nc(N)c([N+](=O)[O-])c(OCc2cccc(F)c2)n1 |  |  | Toxicity appeared at this dose | 1.2 | 4.8 |  |
| Nc1nc(N)c(N=O)c(OCc2ccncc2)n1 |  |  | Toxicity appeared at this dose | 2.9 | 7.3 | 1 |
| Nc1nc(N)c([N+](=O)[O-])c(OCc2cccnc2)n1 |  |  | Toxicity appeared at this dose | 1.2 | 3.6 |  |
| Nc1nc(N)c(N=O)c(OCc2ccccc2)n1 |  | 0.13 µM |  | 4.3 | 8.8 | 1.2 |
| Nc1nc(OCc2ccccc2)c2nc[nH]c2n1 [6-O-BENZYLGUANINE] | 7.6 |  |  | 1.3 | 4.4 |  |
